Activity calls are given as the source filed them. The calls are words filed in the database; no cut-off is given here.

The values that follow come from ChEMBL document CHEMBL1123913, “Discovery and anticonvulsant activity of the potent metabolic inhibitor 4-amino-N-(2,6-dimethylphenyl)-3,5-dimethylbenzamide” (1987).

The subject of experiment [1] is Mus musculus. The experiment is described as follows: Time taken for peak anticonvulsant effect(TPE) was measured by oral administration to mice. The class given is functional. Put shortly: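 Fasted mice, four per group, given a range of oral doses in 5% acacia/water. Challenged with corneal electroshock (40 mA, 0.1 s, ac) at 0.5, 1, 2, 3 and 4 h after dosing to find the time of peak anticonvulsant effect.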

Experiment [2] relates to Mus musculus. Put plainly: Ataxia or neurological deficit was measured as horizontal screen test(HS) in mice at a dose of 160 mg/kg; NA means Not active. The class given is functional, organism-based. Also on record: dose 160 mg/kg.
In experiment [3] the test system is Mus musculus. The experiment is described as follows: Antagonistic activity against MES (Maximal Electroshock)-induced seizures after oral administration to mice. The format is functional. Put shortly:
(§1)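 Fasted (90 min) mice dosed orally with a range of doses as suspension in 5% acacia/water. Electroshock 40 mA, 0.1 s, ac, via corneal electrodes at the time of peak effect, using at least four doses, 12 mice per dose. ED50 for prevention of tonic-extensor convulsions by Litchfield–Wilcoxon, with 95% confidence limits.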
For orientation: In the maximal electroshock model the usual endpoint is tonic extension of the hind limbs.

Experiment [4] is filed under the species Mus musculus. The experiment is described as follows: Ataxia or neurological deficit was measured as horizontal screen test(HS) in mice. The format is functional. In short, it runs like this:
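Male CF1 mice (20–25 g), fasted 90 min, given oral doses as suspension in 5% acacia/water, then placed on a 13 cm × 13 cm wire screen. Retested at the time of peak effect with at least four doses and 12 mice per dose. ED50 by Litchfield–Wilcoxon, with 95% confidence limits.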

Experiment [5] relates to Mus musculus. Put plainly: Effect on Hexobarbitol-Induced sleeping time in mice at a dose of 30.4 mg/kg peroral administration. The class given is functional. Particulars: route oral. Put shortly:
(§2)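 Groups of 10 fasted mice dosed orally in 5% acacia/water. Hexobarbital 100 mg/kg ip, solubilized with stoichiometric NaOH, given 1.0 h later. Duration of loss of righting reflex to the nearest minute. Mean ± SEM, percent increase over hexobarbital control, p < 0.05 significance.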

Experiment [6] relates to Mus musculus. The experiment is described as follows: Effect on Hexobarbitol-Induced sleeping time in mice at a dose of 7.6 mg/kg peroral administration. The format is functional. The following applies: route oral. Put shortly: as §2
The subject of experiment [7] is Mus musculus. Put plainly: Effect on Hexobarbitol-Induced sleeping time in mice at a dose of 0 mg/kg peroral administration. The class given is functional. Particulars: route oral. In short, it runs like this:
(§3)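 Groups of 10 fasted mice dosed orally in 5% acacia/water. Hexobarbital 100 mg/kg ip, solubilized with stoichiometric NaOH, given 0.5 h later. Sleeping time is loss of righting reflex, to the nearest minute. Reported as mean ± SEM and percent increase over hexobarbital control.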

The test system of experiment [8] is Mus musculus. Put plainly: Antagonistic activity against MES-induced seizures after oral administration to mice. The class given is functional. In short, it runs like this: as §1
Experiment [9] concerns Mus musculus. Put plainly: Effect on Hexobarbitol-Induced sleeping time in mice at a dose of 3.8 mg/kg peroral administration. The format is functional. The following applies: route oral. Put shortly:
as §2

For experiment [10], the system named is Mus musculus. The experiment is described as follows: Effect on Hexobarbitol-Induced sleeping time in mice at a dose of 15.2 mg/kg peroral administration. The format is functional. Particulars: route oral. In short, it runs like this: as §2
The test system of experiment [11] is Mus musculus. Put plainly: Plasma concentration was determined after 120 min of oral administration in mice. The class given is functional, organism-based. In short, it runs like this: (§4)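 Three groups of two mice dosed orally at 1.7, 3.5 or 5.6 mg/kg, suspended in 5% acacia. Blood taken by cardiac puncture under methoxyfluorane into heparin, plasma stored at −30 °C. Parent and N-acetyl metabolite measured by C18 HPLC with absorbance detection against plasma standards of 50–2000 ng/mL. Detection limit 25 ng/mL. Mean ± SEM.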

Experiment [12] relates to Mus musculus. Put plainly: Antagonistic activity against MES(Maximal Electroshock)-induced seizures after oral administration to mice. The class given is functional. In short, it runs like this:
as §1

Experiment [13] deals with Mus musculus. The experiment is described as follows: Plasma concentration was determined after 30 min of oral administration in mice. The format is functional, organism-based. Put shortly: as §4
The subject of experiment [14] is Mus musculus. Put plainly: Plasma concentration was determined after 60 min of oral administration in mice. The class given is functional, organism-based. Put shortly: as §4
Experiment [15] concerns Mus musculus. Put plainly: Ataxia or neurological deficit was measured as horizontal screen test(HS) in mice at the highest dose of 300 mg/kg; NA means Not active. The arrangement: dose 300 mg/kg. The format is functional, organism-based.
The test system of experiment [16] is Mus musculus. Put plainly: Plasma concentration was determined after 360 min of oral administration in mice. The format is functional, organism-based. Put shortly:
as §4

The test system of experiment [17] is Mus musculus. The experiment is described as follows: Plasma concentration was determined after 240 min of oral administration in mice. The format is functional, organism-based. In short, it runs like this: as §4
For experiment [18], the system named is Mus musculus. The experiment is described as follows: Effect on Hexobarbitol-Induced sleeping time in mice at a dose of 1.6 mg/kg peroral administration. Particulars: route oral. The class given is functional. Put shortly:
as §3

The test system of experiment [19] is Mus musculus. Put plainly: Effect on Hexobarbitol-Induced sleeping time in mice at a dose of 12.8 mg/kg peroral administration. The format is functional. The following applies: route oral. Put shortly:
as §3

Experiment [20] relates to Mus musculus. Put plainly: Effect on Hexobarbitol-Induced sleeping time in mice at a dose of 6.4 mg/kg peroral administration. The class given is functional. The following applies: route oral. Put shortly:
as §3

Experiment [21] in a line: Protective index (HS ED50/MES ED50) after oral administration in mice. The class given is functional. Put shortly: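 Ratio of the horizontal-screen ED50 to the MES ED50. Both come from oral dosing of fasted mice in 5% acacia/water at the time of peak effect and are calculated by Litchfield–Wilcoxon.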
The subject of experiment [22] is Mus musculus. The experiment is described as follows: Effect on Hexobarbitol-Induced sleeping time in mice at a dose of 3.2 mg/kg peroral administration. The format is functional. The following applies: route oral. In short, it runs like this:
as §3

For `CC(=O)Nc1c(C)cc(C(=O)Nc2c(C)cccc2C)cc1C`, the TPE in the experiment on Mus musculus [1] amounted to 2 h. Also, the ED50 – broadly, the dose at which the effect has come halfway, by size or by number of responders – with Mus musculus [2] is “inactive”. Also, the 50% effect level in the experiment on Mus musculus [3] (ED50) was put at a dose of 170 mg/kg.
In turn, `O=C1NC(=O)C(c2ccccc2)(c2ccccc2)N1` [PHENYTOIN] showed a TPE in the experiment on Mus musculus [1] of 1 h. Besides, the values for the ED50 in the experiment on Mus musculus [3] and in the experiment listed under Mus musculus [4] were 9.4 mg/kg and 210 mg/kg, respectively.
In turn, `Cc1cc(C(=O)Nc2c(C)cccc2C)ccc1N` came in with a TPE in the experiment on Mus musculus [1] of 1 h. In addition, the Sleeping time in the experiment on Mus musculus [5] turned out to be 133.8 min; with Mus musculus [6], 97.9 min; in the experiment with Mus musculus [7], 66.4 min; in the experiment on Mus musculus [9], 85.6 min; in the experiment on Mus musculus [10] it was 85.5 min. In addition, the ED50 with Mus musculus [8] was found to be 3.5 mg/kg; in the experiment listed under Mus musculus [4] it was 84 mg/kg.
For `Cc1cc(C(=O)Nc2c(C)cccc2C)cc(C)c1N`, the results for the Concentration in the experiment with Mus musculus [11], with Mus musculus [13] and in the experiment with Mus musculus [14] were 1060 ng/mL, 1480 ng/mL and 1160 ng/mL, respectively. This compound returned a TPE with Mus musculus [1] of 1 h. In addition, the median effective dose (ED50) in the experiment on Mus musculus [12] stood at 5.6 mg/kg; in the experiment filed under Mus musculus [4], 64 mg/kg.
As to `CC(=O)Nc1ccc(C(=O)Nc2c(C)cccc2C)cc1`, the ED50 result with Mus musculus [15] was “inactive”. Further, the Concentration in the experiment with Mus musculus [11] turned out to be 545 ng/mL; in the experiment on Mus musculus [16] it was 225 ng/mL; with Mus musculus [17], 425 ng/mL; in the experiment with Mus musculus [13], 412 ng/mL; in the experiment on Mus musculus [14], 587 ng/mL. For the same compound, the TPE in the experiment on Mus musculus [1] turned out to be 2 h. Further, the 50% effect level with Mus musculus [3] (ED50) was put at a dose of 3.8 mg/kg.
Turning to `CC(=O)Nc1ccc(C(=O)Nc2c(C)cccc2C)cc1C`, the Concentration in the experiment with Mus musculus [11] was determined as 91 ng/mL; in the experiment with Mus musculus [13], 79 ng/mL; in the experiment with Mus musculus [14], 97 ng/mL. The TPE with Mus musculus [1] was determined as 1 h. Also, the ED50 worked out at 4.5 mg/kg in the experiment with Mus musculus [3] and 56 mg/kg in the experiment filed under Mus musculus [4].
In the case of `Cc1cccc(C)c1NC(=O)c1ccc(N)cc1` [AMELTOLIDE], the Concentration with Mus musculus [11] is 656 ng/mL; with Mus musculus [16], 299 ng/mL; in the experiment on Mus musculus [17], 394 ng/mL; in the experiment with Mus musculus [13], 1090 ng/mL; in the experiment on Mus musculus [14], 893 ng/mL. Also, in the experiment with Mus musculus [1], the TPE is 0.5 h. Besides, the Sleeping time in the experiment with Mus musculus [7] was 59.6 min; with Mus musculus [18], 67.9 min; in the experiment with Mus musculus [19], 76.4 min; in the experiment with Mus musculus [20] it was 75 min; in the experiment with Mus musculus [22], 69.3 min. This compound gave a PI in experiment [21] of 13. For the same compound, the ED50 in the experiment on Mus musculus [3] is 1.7 mg/kg; in the experiment listed under Mus musculus [4], 23 mg/kg.
